Measured values reported in ChEMBL document CHEMBL5325481, “Examination of the Impact of Triazole Position within Linkers on Solubility and Lipophilicity of a CDK9 Degrader Series” (ACS Med Chem Lett, 2023).
≈ marks a conversion by molar mass, not a printed value.

Assays:
[1] = Lipophilicity, logK of compound at pH 7.7 in presence of 80% acetonitrile by HPLC analysis; type: physicochemical; details: buffer
[2] = Kinetic solubility of the compound at pH 7.4 incubated for 1.5 hrs under shaking condition by UV plate reader analysis; type: physicochemical; details: buffer, read-out: Kinetic_solubility
[3] = target: T1, Protein cereblon/Cyclin-dependent kinase 9 (Homo sapiens, UniProt P50750+Q96SW2); experiment: PROTAC activity at CRBN/CDK9 in human MOLM-13 cells assessed as induction of CDK9 degradation by measuring maximal efficacy at 0.01 to 5 uM incubated for 6 hrs by Western blot analysis relative to control; details: dose 0.01-5 µM
Target sequence in this assay (P50750 whole entry, looked up): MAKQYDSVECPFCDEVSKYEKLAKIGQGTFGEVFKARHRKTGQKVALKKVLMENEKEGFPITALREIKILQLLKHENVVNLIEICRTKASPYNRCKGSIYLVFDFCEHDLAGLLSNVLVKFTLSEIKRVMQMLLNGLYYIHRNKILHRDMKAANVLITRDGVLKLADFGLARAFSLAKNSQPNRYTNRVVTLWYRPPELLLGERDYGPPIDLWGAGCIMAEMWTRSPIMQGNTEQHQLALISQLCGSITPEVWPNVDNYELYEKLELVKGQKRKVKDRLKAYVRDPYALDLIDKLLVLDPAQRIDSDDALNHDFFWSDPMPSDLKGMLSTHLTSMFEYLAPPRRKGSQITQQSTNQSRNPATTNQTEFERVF
Target sequence in this assay (Q96SW2 whole entry, looked up): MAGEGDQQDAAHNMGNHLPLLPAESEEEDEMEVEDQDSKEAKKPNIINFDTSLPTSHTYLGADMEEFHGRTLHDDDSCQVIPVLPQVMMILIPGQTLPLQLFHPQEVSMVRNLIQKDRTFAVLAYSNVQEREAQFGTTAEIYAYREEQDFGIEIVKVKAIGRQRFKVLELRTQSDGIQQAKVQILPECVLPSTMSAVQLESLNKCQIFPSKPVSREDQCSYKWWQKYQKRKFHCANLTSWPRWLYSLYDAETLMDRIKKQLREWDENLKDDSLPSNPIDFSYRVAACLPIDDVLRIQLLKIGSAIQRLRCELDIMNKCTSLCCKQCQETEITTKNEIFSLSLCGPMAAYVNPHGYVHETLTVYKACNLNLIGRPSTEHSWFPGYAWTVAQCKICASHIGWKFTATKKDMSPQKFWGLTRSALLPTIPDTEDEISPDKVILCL

[4] = Aqueous solubility of the compound; type: physicochemical
[5] = target: T1, Protein cereblon/Cyclin-dependent kinase 9; experiment: PROTAC activity at CRBN/CDK9 in human MOLM-13 cells assessed as induction of CDK9 degradation incubated for 6 hrs by Western blot analysis
Target sequence in this assay (P50750 whole entry): as the sequence (P50750 whole entry, looked up) above
Target sequence in this assay (Q96SW2 whole entry): as the sequence (Q96SW2 whole entry, looked up) above

MV4-11 [6] = experiment: Antiproliferative activity against human MV4-11 cells assessed as inhibition of cell growth measured after 48 hrs in presence of fetal bovine serum by MTS assay; type: functional
Outline: (§1)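 MV4-11 AML cells exposed to compound, with growth medium supplemented with either human serum or fetal bovine serum. Cytotoxicity IC50 was determined in each serum condition. The serum shift is the change in activity between human serum and fetal bovine serum.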

MV4-11 [7] = experiment: Antiproliferative activity against human MV4-11 cells assessed as inhibition of cell growth measured after 48 hrs by MTS assay; type: functional, cell-based; details: MV4-11, 48 h
MV4-11 [8] = experiment: Antiproliferative activity against human MV4-11 cells assessed as fold decrease in cell growth measured after 48 hrs in presence of human serum by MTS assay; type: functional; outline: as §1
MV4-11 [9] = experiment: Antiproliferative activity against human MV4-11 cells assessed as inhibition of cell growth measured after 48 hrs in presence of human serum by MTS assay; type: functional; outline: as §1

log K [1]	solubility kinetic at 1.5 h [2] [µM]	Emax [3] [%]	solubility [4] [µM]	DC50 [5] [nM]	IC50 (MV4-11 [7]; read-out: IC50) [nM]	IC50 (MV4-11 [7]; read-out: pIC50 (converted)) [nM]	SMILES	EC (MV4-11 [6]) [nM]	fold change (FC) (MV4-11 [8])	EC (MV4-11 [9]) [nM]
0.084	40.9 (≈ 34.1 µg/mL)	79.1	≥ 40	70	190	200	O=C1CCC(N2C(=O)c3cccc(OCCCCn4cc(CCCCN5CCC(NC(=O)c6n[nH]cc6NC(=O)c6c(Cl)cccc6Cl)CC5)nn4)c3C2=O)C(=O)N1 (configuration not stated)	190.1	3	69.3
0.112	13.2 (≈ 11.4 µg/mL)	68.5	13.2 (≈ 11.4 µg/mL)	950	130	126	O=C1CCC(N2C(=O)c3cccc(OCCCCCn4cc(CCCCCN5CCC(NC(=O)c6n[nH]cc6NC(=O)c6c(Cl)cccc6Cl)CC5)nn4)c3C2=O)C(=O)N1 (configuration not stated)	–	–	–
0.176	4.7 (≈ 4.31 µg/mL)	78	–	60	60	63.1	O=C1CCC(N2C(=O)c3cccc(OCCCCCCCn4cc(CCCCCCCN5CCC(NC(=O)c6n[nH]cc6NC(=O)c6c(Cl)cccc6Cl)CC5)nn4)c3C2=O)C(=O)N1 (configuration not stated)	–	–	–
0.134	512 (≈ 196 µg/mL)	–	–	–	120	126	O=C(NC1CCNCC1)c1n[nH]cc1NC(=O)c1c(Cl)cccc1Cl [AT-7519]	–	–	–
0.146	5.65 (≈ 4.87 µg/mL)	88.3	5.65 (≈ 4.87 µg/mL)	60	50	50.1	O=C1CCC(N2C(=O)c3cccc(OCCCCCCCCn4cc(CCN5CCC(NC(=O)c6n[nH]cc6NC(=O)c6c(Cl)cccc6Cl)CC5)nn4)c3C2=O)C(=O)N1 (configuration not stated)	46.9	20	881.9
0.106	31.3 (≈ 26.5 µg/mL)	58.6	–	400	190	200	O=C1CCC(N2C(=O)c3cccc(OCCCCn4cc(CCCCCN5CCC(NC(=O)c6n[nH]cc6NC(=O)c6c(Cl)cccc6Cl)CC5)nn4)c3C2=O)C(=O)N1 (configuration not stated)	–	–	–
0.14	5.46 (≈ 4.86 µg/mL)	70.1	–	100	50	50.1	O=C1CCC(N2C(=O)c3cccc(OCCCCCCCn4cc(CCCCCN5CCC(NC(=O)c6n[nH]cc6NC(=O)c6c(Cl)cccc6Cl)CC5)nn4)c3C2=O)C(=O)N1 (configuration not stated)	–	–	–
0.1	12.4 (≈ 10.5 µg/mL)	67.5	–	130	240	251	O=C1CCC(N2C(=O)c3cccc(OCCCCCn4cc(CCCCN5CCC(NC(=O)c6n[nH]cc6NC(=O)c6c(Cl)cccc6Cl)CC5)nn4)c3C2=O)C(=O)N1 (configuration not stated)	–	–	–
0.184	2.38 (≈ 2.18 µg/mL)	86.2	–	70	70	79.4	O=C1CCC(N2C(=O)c3cccc(OCCCCCCCCn4cc(CCCCCCN5CCC(NC(=O)c6n[nH]cc6NC(=O)c6c(Cl)cccc6Cl)CC5)nn4)c3C2=O)C(=O)N1 (configuration not stated)	–	–	–
0.197	3.42 (≈ 3.14 µg/mL)	88.6	–	40	10	7.94	O=C1CCC(N2C(=O)c3cccc(OCCCCn4cc(CCCCCCCCCCN5CCC(NC(=O)c6n[nH]cc6NC(=O)c6c(Cl)cccc6Cl)CC5)nn4)c3C2=O)C(=O)N1 (configuration not stated)	8.8	3	28.6
0.116	12.9 (≈ 11.1 µg/mL)	75.3	12.9 (≈ 11.1 µg/mL)	100	70	79.4	O=C1CCC(N2C(=O)c3cccc(OCCCCn4cc(CCCCCCN5CCC(NC(=O)c6n[nH]cc6NC(=O)c6c(Cl)cccc6Cl)CC5)nn4)c3C2=O)C(=O)N1 (configuration not stated)	–	–	–
